“Also recorded” adds a separate entry of the source.
Legend:
RBM39RRM2-biotin = target: T1, RBM39RRM2-biotin (Homo sapiens, UniProt Q14498); assay: TR-FRET titration of BodipyFL-E7820 probe to RBM39RRM2-biotin; assay type: binding; details: probe titrated to RBM39RRM2-biotin
T1 sequence (Q14498 245-332): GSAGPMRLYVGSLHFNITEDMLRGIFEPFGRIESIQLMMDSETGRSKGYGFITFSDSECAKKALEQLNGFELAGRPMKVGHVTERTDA
Outline: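 RBM39RRM2 was Avi-tagged and biotinylated in vitro with BirA, then gel-filtered. It was mixed with 2 nM terbium-streptavidin in Tris pH 8.0/NaCl/Pluronic F-68/BSA buffer. Increasing BodipyFL-E7820 probe was added at 2% DMSO, 15 min room temperature. The 520/490 nm ratio without protein was subtracted, and KD came from a one-site specific-binding fit. Three independent replicates.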

DCAF15 = DCAF15 (Homo sapiens, UniProt Q66K64); assay: TR-FRET competition assay: displacement of BodipyFL-E7820 from DCAF15; assay type: binding; details: for DCAF15 binding, in words: relative to E7820

Structure (SMILES) | compound binding to RBM39 (RBM39RRM2-biotin) | Ki (DCAF15) [µM] | DCAF15 binding, in words (DCAF15)
Cc1cc(C)n2c1C=C1C=CC(CCC(=O)NCCCCCCOc3ccc(S(=O)(=O)Nc4ccc(C)c5c(C#N)c[nH]c45)cc3C#N)=[N+]1[B-]2(F)F [BodipyFL-E7820, N-(6-(2-cyano-4-(N-(3-cyano-4-methyl-1H-indol-7-yl)sulfamoyl)phenoxy)hexyl)-3-(5,5-difluoro-7,9-dimethyl-5H-5λ^4,6λ^4-dipyrrolo[1,2-c:2',1'-f][1,3,2]diazaborinin-3-yl)propanamide] | only observed for DDB1ΔB-DCAF15biotin |  | 
NS(=O)(=O)c1ccc(S(=O)(=O)Nc2cccc3c(Cl)c[nH]c23)cc1 [indisulam] |  | > 50 | significant loss of DCAF15 binding; also recorded: significant loss in affinity for DCAF15
N#Cc1cccc(S(=O)(=O)Nc2cccc3c(C#N)c[nH]c23)c1 [desmethyl-E7820] |  |  | significant loss of DCAF15 binding

From paper PMC6917914 (Nature chemical biology, 2019)
